Laboratory results: publication PMC6581564 (Biomacromolecules, 2019)

Tests used:
[1] = cited from earlier work
[2] = tested on: P. aeruginosa strain PAO1; assay: Colistin MIC by modified broth microdilution assay; type: cell-based, Pseudomonas aeruginosa; conditions: in MHB, 37 °C, 24 hours, visual inspection
Summary of the method: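 PAO1 grown overnight in Mueller-Hinton II broth (MHB) at 37 °C, then diluted into fresh MHB to about 3×10⁴ CFU/mL. Test compound stock in water was serially diluted 2-fold in MHB and mixed 1:10 with the inoculum (final 1 mg/mL to 0.4 μg/mL). Plates incubated 24 h at 37 °C. MIC taken as the lowest concentration with no visible growth.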

[3] = target: MUC5AC (Sus scrofa, UniProt A0A8W4FM62); assay: Equilibrium dialysis; type: binding, pig; conditions: mucin 0.5% w/v; for Mucin binding rank within the NIH Clinical Collection (NCC) set (ΔG): in PBS, 41 NCC molecules, 200 nM
[4] = tested on: P. aeruginosa strain PAO1; assay: Colistin efficacy; type: cell-based, Pseudomonas aeruginosa; conditions: colistin 8 or 16 μg/mL, 24 h

MUC5AC, sequence (A0A8W4FM62 1-4915): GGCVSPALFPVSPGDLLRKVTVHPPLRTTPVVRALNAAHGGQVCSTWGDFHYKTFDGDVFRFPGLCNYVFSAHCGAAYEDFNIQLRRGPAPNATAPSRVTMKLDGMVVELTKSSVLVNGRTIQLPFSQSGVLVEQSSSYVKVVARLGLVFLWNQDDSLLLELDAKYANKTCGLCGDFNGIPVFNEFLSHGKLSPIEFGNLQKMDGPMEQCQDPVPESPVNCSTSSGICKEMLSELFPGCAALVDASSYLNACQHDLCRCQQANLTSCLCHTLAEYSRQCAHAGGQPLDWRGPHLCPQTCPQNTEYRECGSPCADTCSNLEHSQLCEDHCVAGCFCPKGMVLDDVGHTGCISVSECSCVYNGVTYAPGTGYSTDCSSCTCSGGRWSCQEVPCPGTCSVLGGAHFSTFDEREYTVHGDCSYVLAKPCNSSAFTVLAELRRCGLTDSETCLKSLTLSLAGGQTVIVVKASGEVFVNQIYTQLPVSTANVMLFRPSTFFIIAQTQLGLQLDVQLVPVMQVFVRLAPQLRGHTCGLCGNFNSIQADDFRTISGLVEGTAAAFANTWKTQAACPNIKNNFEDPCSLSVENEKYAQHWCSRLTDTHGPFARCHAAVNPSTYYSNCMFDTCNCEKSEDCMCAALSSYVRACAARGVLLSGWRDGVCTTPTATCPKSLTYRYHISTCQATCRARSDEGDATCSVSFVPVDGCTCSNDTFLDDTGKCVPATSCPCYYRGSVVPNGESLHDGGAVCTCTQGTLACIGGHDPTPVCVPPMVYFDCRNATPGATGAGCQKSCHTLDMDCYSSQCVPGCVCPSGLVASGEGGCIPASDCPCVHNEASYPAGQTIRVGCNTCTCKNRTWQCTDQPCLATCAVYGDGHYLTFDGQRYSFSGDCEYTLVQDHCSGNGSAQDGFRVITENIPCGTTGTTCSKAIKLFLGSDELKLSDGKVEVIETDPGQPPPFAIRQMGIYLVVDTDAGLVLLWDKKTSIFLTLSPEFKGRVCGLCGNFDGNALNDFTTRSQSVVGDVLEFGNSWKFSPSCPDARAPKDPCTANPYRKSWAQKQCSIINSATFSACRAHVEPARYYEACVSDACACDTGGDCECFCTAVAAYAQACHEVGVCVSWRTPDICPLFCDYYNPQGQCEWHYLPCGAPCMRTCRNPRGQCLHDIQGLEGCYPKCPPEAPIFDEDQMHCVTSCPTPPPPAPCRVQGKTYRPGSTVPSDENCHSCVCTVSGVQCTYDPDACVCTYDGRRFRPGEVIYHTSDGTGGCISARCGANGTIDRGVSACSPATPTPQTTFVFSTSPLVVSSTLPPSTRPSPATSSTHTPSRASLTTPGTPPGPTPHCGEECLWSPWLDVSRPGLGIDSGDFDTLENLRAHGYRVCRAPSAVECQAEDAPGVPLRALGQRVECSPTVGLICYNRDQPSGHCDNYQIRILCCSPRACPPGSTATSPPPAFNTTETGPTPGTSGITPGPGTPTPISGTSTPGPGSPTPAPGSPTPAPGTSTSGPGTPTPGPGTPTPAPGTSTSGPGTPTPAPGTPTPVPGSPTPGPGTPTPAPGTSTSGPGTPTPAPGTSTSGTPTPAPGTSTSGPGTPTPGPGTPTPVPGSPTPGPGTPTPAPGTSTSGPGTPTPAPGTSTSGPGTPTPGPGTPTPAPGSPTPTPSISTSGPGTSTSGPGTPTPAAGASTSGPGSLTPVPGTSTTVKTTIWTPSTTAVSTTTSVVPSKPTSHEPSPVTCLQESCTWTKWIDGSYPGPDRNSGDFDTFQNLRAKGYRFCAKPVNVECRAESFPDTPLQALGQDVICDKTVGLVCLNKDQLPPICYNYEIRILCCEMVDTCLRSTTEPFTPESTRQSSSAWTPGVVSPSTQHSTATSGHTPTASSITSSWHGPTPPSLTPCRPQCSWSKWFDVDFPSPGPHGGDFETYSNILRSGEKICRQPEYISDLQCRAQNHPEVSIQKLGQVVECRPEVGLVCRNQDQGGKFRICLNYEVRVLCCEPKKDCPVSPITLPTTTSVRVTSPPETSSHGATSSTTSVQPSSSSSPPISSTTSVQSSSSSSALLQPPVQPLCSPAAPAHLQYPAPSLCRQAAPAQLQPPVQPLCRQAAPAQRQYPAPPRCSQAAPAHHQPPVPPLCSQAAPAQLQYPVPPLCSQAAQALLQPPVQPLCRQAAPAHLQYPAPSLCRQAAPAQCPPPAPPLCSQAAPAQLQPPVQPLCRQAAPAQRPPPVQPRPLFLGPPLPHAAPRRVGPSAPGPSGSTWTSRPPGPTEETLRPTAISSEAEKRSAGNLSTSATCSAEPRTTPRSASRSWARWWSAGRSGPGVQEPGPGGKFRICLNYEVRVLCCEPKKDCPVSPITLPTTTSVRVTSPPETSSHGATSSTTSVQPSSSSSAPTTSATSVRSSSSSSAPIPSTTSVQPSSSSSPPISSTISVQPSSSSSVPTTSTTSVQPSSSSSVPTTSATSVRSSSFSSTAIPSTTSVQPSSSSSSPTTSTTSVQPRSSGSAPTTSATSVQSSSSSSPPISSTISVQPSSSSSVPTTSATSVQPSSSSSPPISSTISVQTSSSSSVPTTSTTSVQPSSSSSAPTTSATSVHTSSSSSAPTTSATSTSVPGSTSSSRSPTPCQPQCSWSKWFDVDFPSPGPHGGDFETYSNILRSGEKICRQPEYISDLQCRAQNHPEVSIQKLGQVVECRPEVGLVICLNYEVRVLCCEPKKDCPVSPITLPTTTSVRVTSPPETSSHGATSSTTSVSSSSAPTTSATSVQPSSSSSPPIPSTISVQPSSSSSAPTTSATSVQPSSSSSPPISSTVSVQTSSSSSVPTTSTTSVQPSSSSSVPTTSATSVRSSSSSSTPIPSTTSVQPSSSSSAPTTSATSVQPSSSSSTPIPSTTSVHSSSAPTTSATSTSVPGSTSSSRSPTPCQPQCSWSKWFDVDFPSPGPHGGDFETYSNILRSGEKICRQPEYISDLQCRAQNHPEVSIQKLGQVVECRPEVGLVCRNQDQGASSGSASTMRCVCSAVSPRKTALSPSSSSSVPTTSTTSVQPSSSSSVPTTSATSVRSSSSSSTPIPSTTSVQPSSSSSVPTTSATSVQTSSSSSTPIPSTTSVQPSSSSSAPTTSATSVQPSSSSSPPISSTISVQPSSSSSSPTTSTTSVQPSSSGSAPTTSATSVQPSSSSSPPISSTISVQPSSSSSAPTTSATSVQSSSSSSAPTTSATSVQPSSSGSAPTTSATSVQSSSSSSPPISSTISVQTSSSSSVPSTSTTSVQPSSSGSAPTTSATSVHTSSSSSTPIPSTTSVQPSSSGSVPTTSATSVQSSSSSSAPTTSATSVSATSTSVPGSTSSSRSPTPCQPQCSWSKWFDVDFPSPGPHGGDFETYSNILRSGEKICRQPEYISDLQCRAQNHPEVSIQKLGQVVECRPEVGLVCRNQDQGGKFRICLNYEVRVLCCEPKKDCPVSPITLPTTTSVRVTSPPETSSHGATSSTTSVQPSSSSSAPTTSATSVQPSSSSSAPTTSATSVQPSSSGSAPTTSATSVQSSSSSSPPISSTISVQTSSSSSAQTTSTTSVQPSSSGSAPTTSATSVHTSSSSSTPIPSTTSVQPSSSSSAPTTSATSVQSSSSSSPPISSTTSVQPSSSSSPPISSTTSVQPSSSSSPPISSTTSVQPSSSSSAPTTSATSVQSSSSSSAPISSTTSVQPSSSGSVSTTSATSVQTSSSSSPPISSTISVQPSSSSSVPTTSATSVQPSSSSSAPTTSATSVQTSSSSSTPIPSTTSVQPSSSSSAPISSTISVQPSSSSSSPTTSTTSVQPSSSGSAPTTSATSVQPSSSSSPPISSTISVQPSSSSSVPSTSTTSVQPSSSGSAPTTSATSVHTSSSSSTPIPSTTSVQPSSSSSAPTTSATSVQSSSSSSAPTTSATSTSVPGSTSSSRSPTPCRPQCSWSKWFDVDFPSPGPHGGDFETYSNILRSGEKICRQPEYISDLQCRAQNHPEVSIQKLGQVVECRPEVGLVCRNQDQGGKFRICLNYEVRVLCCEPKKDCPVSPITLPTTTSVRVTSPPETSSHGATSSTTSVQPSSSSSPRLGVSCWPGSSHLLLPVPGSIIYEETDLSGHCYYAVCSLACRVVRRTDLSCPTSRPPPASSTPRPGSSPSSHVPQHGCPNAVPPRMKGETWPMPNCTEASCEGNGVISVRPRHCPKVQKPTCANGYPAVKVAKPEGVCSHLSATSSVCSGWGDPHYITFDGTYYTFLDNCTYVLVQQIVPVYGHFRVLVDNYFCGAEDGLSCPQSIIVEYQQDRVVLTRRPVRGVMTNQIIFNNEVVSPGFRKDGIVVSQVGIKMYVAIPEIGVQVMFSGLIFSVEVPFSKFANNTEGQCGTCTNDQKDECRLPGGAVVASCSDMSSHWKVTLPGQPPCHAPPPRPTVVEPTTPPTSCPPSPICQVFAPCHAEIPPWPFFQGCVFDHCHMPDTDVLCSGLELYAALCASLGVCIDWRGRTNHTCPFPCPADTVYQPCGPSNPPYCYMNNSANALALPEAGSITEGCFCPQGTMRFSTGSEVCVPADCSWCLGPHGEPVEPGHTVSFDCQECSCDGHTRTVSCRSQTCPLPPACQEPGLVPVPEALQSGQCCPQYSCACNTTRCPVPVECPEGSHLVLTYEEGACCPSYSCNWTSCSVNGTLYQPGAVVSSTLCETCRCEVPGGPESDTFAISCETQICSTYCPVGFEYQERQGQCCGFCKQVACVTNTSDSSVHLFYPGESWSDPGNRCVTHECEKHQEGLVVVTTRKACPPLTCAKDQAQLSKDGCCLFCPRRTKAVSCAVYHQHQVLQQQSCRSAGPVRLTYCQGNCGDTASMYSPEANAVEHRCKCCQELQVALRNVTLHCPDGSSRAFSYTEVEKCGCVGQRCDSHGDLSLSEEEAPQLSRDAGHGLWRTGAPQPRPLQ

Mucin binding rank within the NIH Clinical Collection (NCC) set (ΔG) [3] | Molecule | Molecular charge [1] | also measured
 | colistin | +5 | MIC [2]: 8 µg/mL; Binding to mucin (ΔG; negative ΔG implies binding) ([3]; colistin 10 μM, 4 h, 37 °C): bound to mucin; Effect of methylcellulose on colistin activity (surviving PAO1 cells, CFU) ([4]; MC 0.5% w/v in MHB): negligible effect; Effect of mucin on colistin activity (surviving PAO1 cells, CFU) ([4]; mucin 0.5% w/v in MHB): inhibited the effect of colistin to a substantial degree
four strongest mucin binders | CNCCCC12CCC(c3ccccc31)c1ccccc12 [maprotiline] |  | 
four strongest mucin binders | COc1cccc2c1C(=O)c1c(O)c3c(c(O)c1C2=O)C[C@@](O)(C(=O)CO)C[C@@H]3O[C@H]1C[C@H](N)[C@H](O)[C@H](C)O1 [doxorubicin] |  | 
four strongest mucin binders | Nc1nc(Cl)nc2c1ncn2[C@H]1C[C@H](O)[C@@H](CO)O1 [cladribine] |  | 
four strongest mucin binders | O=c1c(-c2ccccc2)c1-c1ccccc1 [diphencyprone] |  | 
 | NC[C@H]1O[C@H](O[C@H]2[C@H](O)[C@@H](O[C@H]3O[C@H](CO)[C@@H](O)[C@H](N)[C@H]3O)[C@H](N)C[C@@H]2N)[C@H](N)C[C@@H]1O [tobramycin] | +5 | 
